# Key:
# Caco-2 = assay: Cytotoxicity against human Caco-2 cells assessed as cell viability by XTT assay; type: functional, cell-based
# Method in brief: (§1)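 Cells were seeded at 5 × 10^4 per well and grown 48 h at 37 °C, 5% CO2, before medium renewal. Drugs were added at a range of concentrations for 24 h. XTT was added for 4 h, then absorbance read at 490 nm against medium-only controls. Viability was plotted versus concentration to estimate EC50 (mean ± SD, n = 3).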
# MCF7 = assay: Cytotoxicity against human MCF7 cells assessed as cell viability by XTT assay; type: functional, cell-based; method in brief: as §1
# MDA-MB-231 = assay: Cytotoxicity against human MDA-MB-231 cells assessed as cell viability by XTT assay; type: functional, cell-based; method in brief: as §1
# [1] = molecular target: T1, Xaa-Pro dipeptidase (Homo sapiens) (UniProt P12955); assay: Activity of prolidase in human Caco-2 cells measured per gram of protein in presence of Cbz-pro; type: cell-based
# T1 sequence (whole entry): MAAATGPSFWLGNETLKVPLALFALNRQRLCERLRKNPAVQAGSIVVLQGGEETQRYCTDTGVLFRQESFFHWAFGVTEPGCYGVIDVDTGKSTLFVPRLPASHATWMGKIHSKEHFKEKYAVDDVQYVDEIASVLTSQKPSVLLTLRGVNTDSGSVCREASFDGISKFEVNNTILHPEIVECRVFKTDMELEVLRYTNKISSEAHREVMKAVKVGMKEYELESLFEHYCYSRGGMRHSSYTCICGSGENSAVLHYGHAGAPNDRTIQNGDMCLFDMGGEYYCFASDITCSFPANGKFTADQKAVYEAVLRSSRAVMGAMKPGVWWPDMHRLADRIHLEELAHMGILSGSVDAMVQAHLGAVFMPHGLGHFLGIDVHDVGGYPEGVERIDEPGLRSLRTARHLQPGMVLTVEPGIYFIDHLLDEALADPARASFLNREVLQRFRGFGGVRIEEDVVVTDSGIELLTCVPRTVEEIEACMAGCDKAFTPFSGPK
# Method in brief: (§2)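 Cells were grown to 90% confluence, trypsinized, PBS-washed, and lysed in 1% Triton X-100/PBS. Lysate was spun 18,000 rpm, 30 min, 4 °C. Supernatant was activated 2 h at 37 °C with Tris–HCl/200 mM MnCl2/30 mM glutathione. 1 mM Pro-MTX was then added at 37 °C, sampled at 15, 30 and 60 min, and TFA-quenched. Proline was read colorimetrically; specific activity is per µg protein. Cbz-Pro inhibitor was equimolar.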
# Sus scrofa [2] = organism: Sus scrofa; assay: Activity of pig kidney prolidase measured per gram of protein
# Method in brief: (§3)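 Pro-MTX (1 mM) hydrolysed by porcine kidney prolidase at 40 °C. Enzyme was first activated 30 min at 40 °C in 50 mM Tris–HCl (pH 8.0) with 200 mM MnCl2 and 30 mM glutathione. Samples were taken at 15 min, 30 min and 1 h and quenched with equal volume 10% TFA. Released proline was assayed colorimetrically (Chinard's reagent, 90 °C 10 min, A495). Inhibitor runs added Cbz-Pro equimolar to substrate.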
# [3] = Chemical stability of the compound in phosphate buffer saline of pH 7.4; type: physicochemical
# [4] = molecular target: T1, Xaa-Pro dipeptidase (Homo sapiens); assay: Activity of prolidase in human HeLa cells measured per gram of protein; type: cell-based; method in brief: as §2
# Sus scrofa [5] = organism: Sus scrofa; assay: Activity of pig kidney prolidase measured per gram of protein in presence of Cbz-pro; method in brief: as §3
# [6] = molecular target: T1, Xaa-Pro dipeptidase (Homo sapiens); assay: Activity of prolidase in human Caco-2 cells measured per gram of protein; type: cell-based; method in brief: as §2
# [7] = molecular target: T1, Xaa-Pro dipeptidase (Homo sapiens); assay: Activity of prolidase in human HeLa cells measured per gram of protein in presence of Cbz-pro; type: cell-based; method in brief: as §2
Structure (SMILES),EC50 (Caco-2),EC50 (MCF7),EC50 (MDA-MB-231),Activity [1],Activity (Sus scrofa [2]),Stability [3],Activity [4],Activity (Sus scrofa [5]),Activity [6],Activity [7]
CN(Cc1cnc2nc(N)nc(N)c2n1)c1ccc(C(=O)N[C@@H](CCC(=O)O)C(=O)O)cc1 [METHOTREXATE],1.1 µM,0.9 µM,80 µM,–,–,–,–,–,–,–
CN(Cc1cnc2nc(N)nc(N)c2n1)c1ccc(C(=O)N[C@H](CCC(=O)O)C(=O)N2CCC[C@@H]2C(=O)O)cc1,5.6 µM,5.2 µM,11 µM,0.28 pmol/min,19 pmol/min,Stable,0.35 pmol/min,8.15 pmol/min,0.42 pmol/min,0.19 pmol/min
